Calls of active or inactive are those of the source. No cut-off for these calls is given here.
Assays:
MCF7 [1] = test: Induction of mitochondrial membrane potential loss in human MCF7 cells assessed as red fluorescence intensity at 2 uM measured after 48 hrs by JC1 staining-based flow cytometry analysis (reference value: 91.9%); type: functional
MCF7 [2] = test: Induction of apoptosis in human MCF7 cells assessed as late apoptotic cells at 2 uM measured after 48 hrs by Annexin V-FITC/propidium iodide staining based flow cytometric analysis (reference value: 0.6 %); type: functional
MCF7 [3] = test: Induction of apoptosis in human MCF7 cells assessed as increase in Bax to Bcl2 ratio at 1 to 4 uM measured after 48 hrs by western blot analysis; type: functional, cell-based; settings: dose 1-4 µM
Procedure, shortened: (§1)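 MCF-7 and MDA-MB-231 breast cancer cells treated 48 h with a concentration series, then lysed for protein. SDS-PAGE on 5–15% gels, transfer to nitrocellulose. Blocked 2 h in 5% nonfat milk/PBS-0.1% Tween 20, primary antibodies overnight at 4 °C, biotin-conjugated secondary 1 h. X-ray film detection with densitometric quantification.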

MDA-MB-231 [4] = test: Cell cycle arrest in human MDA-MB-231 cells assessed as accumulation at S phase at 9 uM measured after 48 hrs by propidium iodide staining based flow cytometry (reference value: 35.54 %); type: functional
MDA-MB-231 [5] = test: Potency index, ratio of 5-FU IC50 to test compound IC50 for anticancer activity against human MDA-MB-231 cells measured after 72 hrs by MTT assay; type: functional
Procedure, shortened: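 MTT assay: 3000 exponentially growing cells per well, 12 h at 37 °C. Medium replaced with compound at a range of concentrations for 72 h. MTT (5 mg/mL stock) added for 4 h, formazan dissolved in DMSO. Absorbance read at 570 nm (reference 630 nm); percent inhibition gives IC50. Index is 5-FU IC50 divided by test-compound IC50.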

MDA-MB-231 [6] = test: Induction of apoptosis in human MDA-MB-231 cells assessed as decrease in Mcl-1 protein expression at 3 to 9 uM measured after 48 hrs by western blot analysis; type: functional, cell-based; settings: dose 3-9 µM; procedure, shortened: as §1
MDA-MB-231 [7] = test: Cell cycle arrest in human MDA-MB-231 cells assessed as accumulation at S phase at 6 uM measured after 48 hrs by propidium iodide staining based flow cytometry (reference value: 35.54 %); type: functional
MDA-MB-231 [8] = test: Induction of G2/M phase cell cycle arrest in human MDA-MB-231 cells assessed as increase in Cdc25c protein expression at 3 to 9 uM measured after 48 hrs by western blot analysis; type: functional, cell-based; settings: dose 3-9 µM
MCF7 [9] = test: Induction of apoptosis in human MCF7 cells assessed as late apoptotic cells at 4 uM measured after 48 hrs in presence of cdc25c inhibitor, NSC663284 by AnnexinV-FITC/PI staining based flow cytometry (reference value: 4.9%); type: functional
MCF7 [10] = test: Induction of DNA damage in human MCF7 cells assessed as increase in Chk2 protein expression at 1 to 4 uM measured after 48 hrs by western blot analysis; type: functional, cell-based; settings: dose 1-4 µM
Procedure, shortened: (§2)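 Cells exposed to graded concentrations for 48 h, then proteins extracted. Run on SDS-PAGE (5–15% gels) and transferred to nitrocellulose. Blocked 2 h in 5% nonfat milk in PBS/0.1% Tween 20, primary antibody overnight at 4 °C, biotin-conjugated secondary 1 h. Visualized on X-ray film with densitometric quantitation; three independent experiments.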

MDA-MB-231 [11] = test: Induction of DNA damage in human MDA-MB-231 cells assessed as increase in Chk2 protein expression at 3 to 9 uM measured after 48 hrs by western blot analysis; type: functional, cell-based; settings: dose 3-9 µM; procedure, shortened: as §2
MCF7 [12] = test: Induction of apoptosis in human MCF7 cells assessed as reduction in Mcl-1 protein expression at 1 to 4 uM measured after 48 hrs by western blot analysis; type: functional, cell-based; settings: dose 1-4 µM; procedure, shortened: as §1
MDA-MB-231 [13] = test: Induction of apoptosis in human MDA-MB-231 cells assessed as late apoptotic cells at 9 uM measured after 48 hrs in presence of cdc25c inhibitor, NSC663284 by AnnexinV-FITC/PI staining based flow cytometry (reference value: 8.3%); type: functional
MCF7 [14] = test: Induction of DNA damage in human MCF7 cells assessed as increase in ATM protein expression at 1 to 4 uM measured after 48 hrs by western blot analysis; type: functional, cell-based; settings: dose 1-4 µM; procedure, shortened: as §2
MCF7 [15] = test: Induction of G2/M phase cell cycle arrest in human MCF7 cells assessed as decrease in p-cdc2 protein expression at 1 to 4 uM measured after 48 hrs by western blot analysis; type: functional, cell-based; settings: dose 1-4 µM; procedure, shortened: as §2
ECa-109 cell line = test: Antiproliferative activity against human ECa-109 cells assessed as cell growth inhibition measured after 72 hrs by MTT assay; type: functional, cell-based; settings: ECa-109, 72 h
Procedure, shortened: (§3)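 Cells seeded at 3000 exponentially growing cells/well and incubated 12 h at 37 °C. Medium then replaced with fresh medium containing graded compound concentrations for 72 h; 5-FU positive control. MTT (5 mg/mL solution) added for 4 h, formazan dissolved in DMSO, absorbance read at 570 nm (reference 630 nm). Relative percentage inhibition of viable cells calculated; IC50 reported as mean ± standard deviation.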

MDA-MB-231 [16] = test: Induction of mitochondrial membrane potential loss in human MDA-MB-231 cells assessed as green fluorescence intensity at 3 uM measured after 48 hrs by JC1 staining-based flow cytometry analysis (reference value: 0.8 %); type: functional
MDA-MB-231 [17] = test: Cell cycle arrest in human MDA-MB-231 cells assessed as accumulation at G1 phase at 9 uM measured after 48 hrs by propidium iodide staining based flow cytometry (reference value: 46.28%); type: functional
MCF7 [18] = test: Induction of apoptosis in human MCF7 cells assessed as increase in cleaved PARP protein expression at 1 to 4 uM measured after 48 hrs by western blot analysis; type: functional, cell-based; settings: dose 1-4 µM; procedure, shortened: as §1
MCF7 [19] = test: Induction of mitochondrial membrane potential loss in human MCF7 cells assessed as green fluorescence intensity at 1 uM measured after 48 hrs by JC1 staining-based flow cytometry analysis (reference value: 8.1 %); type: functional
HeLa = test: Anticancer activity against human HeLa cells assessed as inhibition of cell growth measured after 72 hrs by MTT assay; type: functional, cell-based; procedure, shortened: as §3
MCF7 [20] = test: Antiproliferative activity against human MCF7 cells assessed as reduction in cell viability at 0.06 to 16 uM measured after 24 to 72 hrs by MTT assay; type: functional, cell-based; settings: dose 0.06-16 µM, time 24-72 hrs
Procedure, shortened: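 MTT viability time course on the breast cancer cells with increasing compound concentrations for 24, 48 and 72 h. Cells seeded at 3000/well and allowed 12 h before treatment. MTT (5 mg/mL solution) applied for 4 h, crystals dissolved in DMSO, absorbance read at 570/630 nm. Viability expressed relative to untreated cells.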

MDA-MB-231 [21] = test: Induction of mitochondrial membrane potential loss in human MDA-MB-231 cells assessed as red fluorescence intensity at 3 uM measured after 48 hrs by JC1 staining-based flow cytometry analysis (reference value: 99.2 %); type: functional
MCF7 [22] = test: Induction of mitochondrial membrane potential loss in human MCF7 cells assessed as green fluorescence intensity at 4 uM measured after 48 hrs by JC1 staining-based flow cytometry analysis (reference value: 8.1 %); type: functional
MCF7 [23] = test: Induction of apoptosis in human MCF7 cells assessed as increase in cleaved caspase 9 protein expression at 1 to 4 uM measured after 48 hrs by western blot analysis; type: functional, cell-based; settings: dose 1-4 µM; procedure, shortened: as §1
MCF7 [24] = test: Induction of G2/M phase cell cycle arrest in human MCF7 cells assessed as increase in cdc25c protein expression at 1 to 4 uM measured after 48 hrs by western blot analysis; type: functional, cell-based; settings: dose 1-4 µM; procedure, shortened: as §2

In the case of `C[C@H]1O[C@@H](n2cnc3c(N)nc(F)nc32)[C@H](O)[C@H]1OCP(=O)([O-])[O-].[Na+].[Na+]`, the Activity (MCF7 [1]) is reported as 67.2%, the Activity (MCF7 [2]) is reported as 6.5% and the Activity (MCF7 [3]) is reported as “Active”. The Activity (MDA-MB-231 [4]) was 32.34%, the “Ratio IC50” value (MDA-MB-231 [5]) was 47 and the Activity (MDA-MB-231 [6]) was “Active”. For the same molecule, the Activity (MDA-MB-231 [7]) was 31.86%, the Activity (MDA-MB-231 [8]) was “Active” and the Activity (MCF7 [9]) was 5.2%. The Activity (MCF7 [10]) was “Active”, the Activity (MDA-MB-231 [11]) was “Active” and the Activity (MCF7 [12]) was “Active”. The Activity (MDA-MB-231 [13]) was 3.2%, the Activity (MCF7 [14]) was “Active” and the Activity (MCF7 [15]) was “Active”. The IC50 (ECa-109 cell line) was 2570 nM, the Activity (MDA-MB-231 [16]) was 1.4% and the Activity (MDA-MB-231 [17]) was 33.66%. For the same molecule, the Activity (MCF7 [18]) was “Active”, the Activity (MCF7 [19]) was 9.1% and the IC50 (HeLa) was 6.2 µM. The Activity (MCF7 [20]) was “Active”, the Activity (MDA-MB-231 [21]) was 98.6% and the Activity (MCF7 [22]) was 58.1%. The Activity (MCF7 [23]) was “Active” and the Activity (MCF7 [24]) was “Active”.
